Test results reported in ChEMBL document CHEMBL4014336 (J Med Chem, 2017).

Tests used:
Cynomolgus monkey [1] = assay: In vivo inhibition of 11beta-HSD1 in non-fasting diet-induced obese cynomolgus monkey assessed as decrease in corticosterone excursion in plasma pretreated via oral gavage for 30 mins followed by DHC administration measured up to 60 mins by enzyme immunosorbent assay; assay type: functional; conditions: Macaca fascicularis
How it was run: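 Cynomolgus monkeys given test compound at a predetermined time before the experiment, chosen from its pharmacokinetics. Substrate DHC (rodent substrate, used in place of cortisone) given afterwards. Blood sampled at various times. Design otherwise similar to the mouse DHC challenge.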

Cynomolgus monkey [2] = assay: Toxicity in cynomolgus monkey assessed as HPA axis activation by measuring increase in DHEA level at 10 mg/kg for 7 days; assay type: organism-based, Macaca fascicularis; conditions: in vivo, 168 h
Cynomolgus monkey [3] = assay: Toxicity in cynomolgus monkey assessed as HPA axis activation by measuring increase in DHEAS level at 10 mg/kg for 7 days; assay type: organism-based, Macaca fascicularis; conditions: in vivo, 168 h
Cynomolgus monkey [4] = assay: Toxicity in cynomolgus monkey assessed as HPA axis activation by measuring increase in cortisol level at 10 mg/kg for 7 days; assay type: organism-based, Macaca fascicularis; conditions: in vivo, 168 h
[5] = Metabolic stability in human liver microsomes assessed as UGT-mediated glucuronidation of compound by measuring half life in presence of UDPGA; assay type: ADME
How it was run: (§1)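 Liver microsomal glucuronidation incubations in the presence of UDPGA; parent half-life determined.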

[6] = Metabolic stability in mouse liver microsomes assessed as UGT-mediated glucuronidation of compound by measuring half life in presence of UDPGA; assay type: ADME; how it was run: as §1
[7] = (§2) Metabolic stability in human liver microsomes assessed as parent compound remaining after 10 mins; assay type: ADME, microsome; conditions: liver microsomes, read-out: Stability
How it was run: (§3)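 Parent compound remaining after a 10 min incubation with human, mouse or rat liver microsomes.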

[8] = (§4) Metabolic stability in mouse liver microsomes assessed as parent compound remaining after 10 mins; assay type: ADME, microsome; conditions: liver microsomes, read-out: Stability; how it was run: as §3
[9] = (§5) Metabolic stability in rat liver microsomes assessed as parent compound remaining after 10 mins; assay type: ADME, microsome; conditions: liver microsomes, read-out: Stability; how it was run: as §3
[10] = target: T1, Nuclear receptor subfamily 1 group I member 2 (Homo sapiens, UniProt O75469); assay: Activation of PXR (unknown origin); assay type: ADME
T1 sequence (O75469 whole entry): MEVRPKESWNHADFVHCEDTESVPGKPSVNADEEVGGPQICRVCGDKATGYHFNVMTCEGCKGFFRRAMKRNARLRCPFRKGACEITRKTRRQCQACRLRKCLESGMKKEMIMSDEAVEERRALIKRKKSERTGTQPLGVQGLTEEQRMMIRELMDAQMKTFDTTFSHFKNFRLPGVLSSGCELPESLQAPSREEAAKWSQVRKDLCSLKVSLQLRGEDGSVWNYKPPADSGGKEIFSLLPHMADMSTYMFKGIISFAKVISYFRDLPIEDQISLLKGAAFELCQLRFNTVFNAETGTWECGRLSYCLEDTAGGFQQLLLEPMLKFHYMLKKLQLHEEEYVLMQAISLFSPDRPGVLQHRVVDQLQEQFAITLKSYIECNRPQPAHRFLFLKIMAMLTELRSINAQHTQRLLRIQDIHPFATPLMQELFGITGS
How it was run: (§6)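 PXR transactivation assay; EC50 and maximal activation (Ymax, % of control) reported.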

[11] = target: 11-beta-hydroxysteroid dehydrogenase 1 (Mus musculus, UniProt P50172)
PXR = PXR (Homo sapiens, UniProt O75469); assay: Activation of PXR (unknown origin) relative to control; assay type: ADME; how it was run: as §6
Liver [12] = assay: as §5; assay type: ADME, microsome; conditions: microsomes, 10 min; how it was run: as §3
[13] = Inhibition of cynomolgus monkey 11beta-HSD1; set-up: species or system Macaca fascicularis
Liver [14] = assay: as §2; assay type: ADME, microsome; conditions: microsomes, 10 min; how it was run: as §3
Liver [15] = assay: as §4; assay type: ADME, microsome; conditions: microsomes, 10 min; how it was run: as §3
Mus musculus = assay: In vivo inhibition of 11beta-HSD1 in po dosed non-fasting diet-induced obese mouse assessed as decrease in corticosterone excursion in plasma pretreated for 60 mins followed by DHC administration measured up to 120 mins by enzyme immunosorbent assay; assay type: functional
How it was run: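 Nonfasting diet-induced obese male mice, groups of n = 6 matched for body weight; tail bleed at −60 min, then oral vehicle (0.5% Methocel, 0.1% Tween 80 in water) or drug. At 60 min, bleed and oral DHC 10 mg/kg. Bleeds at 30, 60 and 120 min post-DHC. Plasma corticosterone measured by enzyme immunosorbent assay; drug levels in terminal bleed.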

Sequence of 11-beta-hydroxysteroid dehydrogenase 1 (P50172 whole entry): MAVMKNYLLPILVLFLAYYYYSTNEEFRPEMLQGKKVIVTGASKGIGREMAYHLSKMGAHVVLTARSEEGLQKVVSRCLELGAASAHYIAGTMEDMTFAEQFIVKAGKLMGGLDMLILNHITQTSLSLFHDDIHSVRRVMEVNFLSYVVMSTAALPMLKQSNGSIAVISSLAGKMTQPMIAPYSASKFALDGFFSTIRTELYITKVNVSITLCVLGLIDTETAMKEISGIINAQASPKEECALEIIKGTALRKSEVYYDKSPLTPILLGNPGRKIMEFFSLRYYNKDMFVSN

Structure (SMILES)	remaining at 10 min [7] [%]	remaining at 10 min [8] [%]	remaining at 10 min [9] [%]	other results
O=C(O)CC1(c2ccc(F)cc2)C2CC3CC(C2)CC1C3 (stereo unspecified)				ED50 (Cynomolgus monkey [1]): 0.3 mg/kg; Activity (Cynomolgus monkey [2]): Toxic; Activity (Cynomolgus monkey [3]): Toxic; Activity (Cynomolgus monkey [4]): Toxic
Fc1ccc(C2(Cc3nnn[nH]3)C3CC4CC(C3)CC2C4)cc1 (stereo unspecified)				half-life [5]: > 120 min; half-life [6]: > 60 min
N#CC12CC3CC(C1)C(CC(=O)N1CC(O)C1)(c1ccc(F)cc1)C(C3)C2 (stereo unspecified)	62	42	46	EC50 [10]: > 50 µM
O=C(CC1(c2ccc(F)cc2)C2CC3CC(C2)CC1C3)N1CC[C@@H]1CO (stereo partly specified)				IC50 [11]: 12 nM
O=C(CC1(c2ccc(F)cc2)C2CC3CC(C2)CC1C3)N1CC(O)C1 (stereo unspecified)				EC50 [10]: 6.7 µM; Emax (PXR): 37%
NC(=O)C12CC3CC(C1)C(CC(=O)N1CC(O)C1)(c1ccc(F)cc1)C(C3)C2 (stereo unspecified)	82 to 100	73 to 77	62 to 79	EC50 [10]: > 50 µM
O=C(CC1(c2ccc(F)cc2)C2CC3CC(C2)CC1C3)N1CC[C@H]1CO (stereo partly specified)				IC50 [11]: 1850 nM
NC(=O)CC1(c2ccc(F)cc2)C2CC3CC(C2)CC1C3 (stereo unspecified)				half-life [5]: > 120 min; half-life [6]: > 120 min
COC12CC3CC(C1)C(CC(=O)N1CC(O)C1)(c1ccc(F)cc1)C(C3)C2 (stereo unspecified)	27 to 72	17 to 55	6 to 14	EC50 [10]: > 50 µM
O=C(CC1(c2ccc(F)cc2)C2CC3CC1CC(F)(C3)C2)N1CC(O)C1 (stereo unspecified)	38 to 69	13 to 38	5 to 9	EC50 [10]: > 25 µM
O=C(CC1(c2ccc(F)cc2)C2CC3CC1CC(O)(C3)C2)N1CC(O)C1 (stereo unspecified)	100	80 to 100	82 to 85	EC50 [10]: > 50 µM
Cc1cccc(C2(CC(=O)N3CC(O)C3)C3CC4CC2CC(C3)C4O)c1 (racemic)	84	54	22	
NC(=O)C1C2CC3CC1CC(C2)C3(CC(=O)N1CC(O)C1)c1ccc(F)cc1 (racemic)	100	99	92	
O=C(CC1(c2cccnc2)C2CC3CC1CC(C2)C3O)N1CC(O)C1 (racemic)	86	58	92	
O=C(CC1(C2CCCCC2)C2CC3CC1CC(C2)C3O)N1CC(O)C1 (racemic)	100	24	14	
O=C(CC1(c2ccc(F)cc2)C2CC3CC1CC(C2)C3O)N1CC(O)C1 (racemic)	95	92		IC50 [11]: 43 nM; Stability (Liver [12]): 88%; EC50 [10]: > 50 µM; Emax (PXR): 4%
O=C(CC1(c2ccc(C(F)(F)F)cc2)C2CC3CC1CC(C2)C3O)N1CC(O)C1 (racemic)	57	71	0	
O=C(CC1(c2ccncc2)C2CC3CC1CC(C2)C3O)N1CC(O)C1 (racemic)	92	94	100	
CC1(O)C2CC3CC(C2)C(CC(=O)N2CC(O)C2)(c2ccc(F)cc2)C1C3 (racemic)	41	17	23	EC50 [10]: > 50 µM

Structure (SMILES)	remaining at 10 min [7] [%]	remaining at 10 min [8] [%]	remaining at 10 min [9] [%]	other results
Cc1ccc(C2(CC(=O)N3CC(O)C3)C3CC4CC2CC(C3)C4O)cc1 (racemic)	75	72	26	
N#CC1C2CC3CC1CC(C2)C3(CC(=O)N1CC(O)C1)c1ccc(F)cc1 (racemic)	53	47	27	
O=C(CC1(c2ccc(Cl)cc2)C2CC3CC1CC(C2)C3O)N1CC(O)C1 (racemic)	81	73	58	
O=C(CC1(c2ccccn2)C2CC3CC1CC(C2)C3O)N1CC(O)C1 (racemic)	100	93	90	
Cc1ccccc1C1(CC(=O)N2CC(O)C2)C2CC3CC1CC(C2)C3O (racemic)	62	77	25	
CC1(O)C2CC3CC1CC(C2)C3(CC(=O)N1CC(O)C1)c1ccc(F)cc1 (racemic)	84	66	47	
CS(=O)(=O)c1ccc(C2(CC(=O)N3CC(O)C3)C3CC4CC2CC(C3)C4O)cc1 (racemic)	100	100	98	
O=C(CC1(c2ccc(F)cc2)C2CC3CC(C2)CC1(O)C3)N1CC(O)C1 (racemic)	25	11	2	EC50 [10]: > 50 µM
O=C(CC1(c2cccc(Cl)c2)C2CC3CC1CC(C2)C3O)N1CC(O)C1 (racemic)	85	66	37	
O=C(CC1(Cc2ccccc2)C2CC3CC1CC(C2)C3O)N1CC(O)C1 (racemic)	63	33	3	
O=C(CC1(c2ccc(-c3ccncc3)cc2)C2CC3CC1CC(C2)C3O)N1CC(O)C1 (racemic)	28	42	53	
COc1ccc(C2(CC(=O)N3CC(O)C3)C3CC4CC2CC(C3)C4O)cc1 (racemic)	98	71	70	
O=C(CC1(c2ccc(-c3ccc(F)cc3)cc2)C2CC3CC1CC(C2)C3O)N1CC(O)C1 (racemic)	39	10	5	
N#Cc1ccc(C2(CC(=O)N3CC(O)C3)C3CC4CC2CC(C3)C4O)cc1 (racemic)	100	87	95	
O=C(CC1(c2ccccc2)C2CC3CC1CC(C2)C3O)N1CC(O)C1 (racemic) [BMS-816336]	88	82		IC50 [11]: 68 nM; Stability (Liver [12]): 72%
O=C(CC1(c2ccc(F)cc2)C2CC3CC1CC(C2)C3O)N1CC(O)C1 (single isomer, unassigned; enantiomer 2)				IC50 [13]: 6.9 nM; Stability (Liver [14]): 90%; Stability (Liver [15]): 82%; Stability (Liver [12]): 75%
O=C(CC1(c2ccc(F)cc2)C2CC3CC1CC(C2)C3O)N1CC(O)C1 (stereo in doubt)				IC50 [11]: 150 nM; IC50 [13]: 24.8 nM; Stability (Liver [14]): 85%; Stability (Liver [15]): 78%; Stability (Liver [12]): 58%
O=C(CC1(c2ccccc2)C2CC3CC1CC(C2)C3O)N1CC(O)C1 (stereo in doubt; form 1)				IC50 [13]: 16 nM; Stability (Liver [14]): 89%; Stability (Liver [15]): 65%; Stability (Liver [12]): 36%
O=C(CC1(c2ccccc2)C2CC3CC1CC(C2)C3O)N1CC(O)C1 (stereo in doubt; form 2)				inhibition (Mus musculus): Dose-dependent effect
